ChEMBL document CHEMBL1147202, “Novel selective human melanocortin-3 receptor ligands: use of the 4-amino-1,2,4,5-tetrahydro-2-benzazepin-3-one (Aba) scaffold” (Bioorg Med Chem Lett, 2007)

How the values were obtained:
[1] = target: T1, Melanocyte-stimulating hormone receptor (Homo sapiens, UniProt Q01726); experiment: Maximum effect on human MC1R expressed in HEK293 cells assessed as intracellular cAMP accumulation at 0.0001 to 10 uM; format: functional, cell-based
Outline: (§1)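 Transfected HEK293 cells, grown in MEM with 10% FBS, seeded 48 h before assay (50,000 cells/well). Cells preincubated 1 min at 37 °C in Earle's balanced salt solution with IBMX, then exposed 3 min at 37 °C to peptide at 10−10 to 10−5 M. Reaction stopped with ice-cold Tris/EDTA and boiling for 7 min. cAMP in supernatant measured by [3H]cAMP/PKA competition against a standard curve. EC50 from nonlinear least-squares fit, two experiments in triplicate.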
Target sequence in this assay (Q01726 whole entry, looked up): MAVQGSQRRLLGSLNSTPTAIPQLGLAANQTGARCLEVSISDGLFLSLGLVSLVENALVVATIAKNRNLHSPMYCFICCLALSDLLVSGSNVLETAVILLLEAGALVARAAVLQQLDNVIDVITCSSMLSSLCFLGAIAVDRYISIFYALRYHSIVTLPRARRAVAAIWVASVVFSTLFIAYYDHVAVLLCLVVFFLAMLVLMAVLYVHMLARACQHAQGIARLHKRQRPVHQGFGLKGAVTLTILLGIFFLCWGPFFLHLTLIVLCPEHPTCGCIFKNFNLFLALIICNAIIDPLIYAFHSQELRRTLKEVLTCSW

Melanocortin receptor 3 [2] = target: T2, Melanocortin receptor 3 (Homo sapiens, UniProt P41968); experiment: Maximum effect on human MC3R expressed in HEK293 cells assessed as intracellular cAMP accumulation at 0.0001 to 10 uM; format: functional, cell-based; outline: as §1
T2 sequence (P41968 whole entry): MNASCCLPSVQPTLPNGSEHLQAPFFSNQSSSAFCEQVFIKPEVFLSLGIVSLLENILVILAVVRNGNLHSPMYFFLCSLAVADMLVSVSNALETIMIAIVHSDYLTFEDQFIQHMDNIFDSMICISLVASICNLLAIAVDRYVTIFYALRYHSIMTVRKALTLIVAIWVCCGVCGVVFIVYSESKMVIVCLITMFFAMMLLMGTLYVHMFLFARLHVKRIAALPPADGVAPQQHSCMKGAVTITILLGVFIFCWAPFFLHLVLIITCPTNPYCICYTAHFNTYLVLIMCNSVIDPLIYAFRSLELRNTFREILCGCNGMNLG

Melanocortin receptor 5 [3] = target: T3, Melanocortin receptor 5 (Homo sapiens, UniProt P33032); experiment: Maximum effect on human MC5R expressed in HEK293 cells assessed as intracellular cAMP accumulation at 0.0001 to 10 uM; format: functional, cell-based; outline: as §1
T3 sequence (P33032 whole entry): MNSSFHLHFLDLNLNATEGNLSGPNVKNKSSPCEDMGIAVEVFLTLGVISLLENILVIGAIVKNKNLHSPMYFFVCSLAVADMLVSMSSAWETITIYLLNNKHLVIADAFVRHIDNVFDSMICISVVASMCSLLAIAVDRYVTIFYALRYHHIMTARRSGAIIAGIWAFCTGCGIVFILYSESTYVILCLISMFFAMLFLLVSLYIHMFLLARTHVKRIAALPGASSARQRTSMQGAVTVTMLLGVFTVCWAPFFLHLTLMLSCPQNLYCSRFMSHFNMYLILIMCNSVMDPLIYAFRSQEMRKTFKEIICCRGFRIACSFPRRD

Melanocortin receptor 4 [4] = target: T4, Melanocortin receptor 4 (Homo sapiens, UniProt P32245); experiment: Maximum effect on human MC4R expressed in HEK293 cells assessed as intracellular cAMP accumulation at 0.0001 to 10 uM; format: functional, cell-based; outline: as §1
T4 sequence (P32245 whole entry): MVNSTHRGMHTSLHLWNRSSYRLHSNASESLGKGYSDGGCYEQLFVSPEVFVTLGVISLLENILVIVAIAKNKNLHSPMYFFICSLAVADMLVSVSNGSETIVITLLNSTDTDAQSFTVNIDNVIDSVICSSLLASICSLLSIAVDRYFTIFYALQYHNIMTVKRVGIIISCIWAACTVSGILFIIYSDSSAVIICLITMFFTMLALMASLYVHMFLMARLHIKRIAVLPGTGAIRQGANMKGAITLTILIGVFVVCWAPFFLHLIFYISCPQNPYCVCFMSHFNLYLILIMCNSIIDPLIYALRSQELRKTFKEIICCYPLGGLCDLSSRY

[5] = target: T1, Melanocyte-stimulating hormone receptor; experiment: Effect on human MC1R expressed in HEK293 cells assessed as intracellular cAMP accumulation; format: functional, cell-based; outline: as §1
Target sequence in this assay (Q01726 whole entry): as the sequence (Q01726 whole entry, looked up) above

Melanocortin receptor 3 [6] = target: T2, Melanocortin receptor 3; experiment: Displacement of [125I]NDPalphaMSH from human MC3R expressed in HEK293 cells; format: cell-based
Outline: (§2)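 Whole HEK293 cells stably expressing the receptor, seeded 48 h before assay (50,000 cells/well), washed with MEM/25 mM bicarbonate. Cells lysed with NaOH/Triton X-100 and counted by gamma counting. IC50 from nonlinear least-squares fit, two experiments in triplicate.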

Melanocortin receptor 4 [7] = target: T4, Melanocortin receptor 4; experiment: Effect on human MC4R expressed in HEK293 cells assessed as intracellular cAMP accumulation; format: functional, cell-based; outline: as §1
Melanocortin receptor 3 [8] = target: T2, Melanocortin receptor 3; experiment: Effect on human MC3R expressed in HEK293 cells assessed as intracellular cAMP accumulation; format: functional, cell-based; outline: as §1
Melanocortin receptor 5 [9] = target: T3, Melanocortin receptor 5; experiment: Displacement of [125I]NDPalphaMSH from human MC5R expressed in HEK293 cells; format: cell-based; outline: as §2
Melanocortin receptor 5 [10] = target: T3, Melanocortin receptor 5; experiment: Effect on human MC5R expressed in HEK293 cells assessed as intracellular cAMP accumulation; format: functional, cell-based; outline: as §1
[11] = target: T1, Melanocyte-stimulating hormone receptor; experiment: Displacement of [125I]NDPalphaMSH from human MC1R expressed in HEK293 cells; format: cell-based; outline: as §2
Target sequence in this assay (Q01726 whole entry): as the sequence (Q01726 whole entry, looked up) above

Melanocortin receptor 4 [12] = target: T4, Melanocortin receptor 4; experiment: Displacement of [125I]NDPalphaMSH from human MC4R expressed in HEK293 cells; format: cell-based; outline: as §2

For CCCC[C@H](N)C(=O)N[C@H]1CC(=O)NCCCC[C@@H](C(N)=O)NC(=O)[C@H](Cc2c[nH]c3ccccc23)NC(=O)[C@H](CCCNC(=N)N)NC(=O)[C@@H](Cc2ccc(Cl)cc2)N2Cc3ccccc3CC(NC1=O)C2=O (stereo not given in full), the Activity [1] was 60%, the Activity (Melanocortin receptor 3 [2]) was 55% and the Activity (Melanocortin receptor 5 [3]) was 45%. The Activity (Melanocortin receptor 4 [4]) was 33%.
CCCC[C@@H](NC(C)=O)C(=O)N[C@@H](CC(=O)O)C(=O)NC1Cc2ccccc2CN([C@@H](Cc2ccccc2)C(=O)N[C@@H](CCCNC(=N)N)C(=O)N[C@@H](Cc2c[nH]c3ccccc23)C(=O)N[C@@H](CCCCN)C(N)=O)C1=O (stereo not given in full) gave an Activity [1] of 0%, an Activity (Melanocortin receptor 3 [2]) of 0% and an Activity (Melanocortin receptor 5 [3]) of 0%. The Activity (Melanocortin receptor 4 [4]) was 0%.
CCCC[C@H](NC(C)=O)C(=O)N[C@@H](CC(=O)O)C(=O)N[C@H]1Cc2ccccc2CN([C@H](Cc2ccccc2)C(=O)N[C@@H](CCCN=C(N)N)C(=O)N[C@@H](Cc2c[nH]c3ccccc23)C(=O)N[C@@H](CCCCN)C(N)=O)C1=O was tested, and the EC50 ([5]; hek293) was greater than 10000 nM, the IC50 (Melanocortin receptor 3 [6]; hek293) was greater than 10000 nM and the EC50 (Melanocortin receptor 4 [7]; hek293) was greater than 10000 nM. The EC50 (Melanocortin receptor 3 [8]; hek293) was greater than 10000 nM, the IC50 (Melanocortin receptor 5 [9]; hek293) was greater than 10000 nM and the EC50 (Melanocortin receptor 5 [10]; hek293) was greater than 10000 nM. The IC50 ([11]; hek293) was greater than 10000 nM and the IC50 (Melanocortin receptor 4 [12]; hek293) was greater than 10000 nM.
In the case of CCCC[C@H](N)C(=O)N[C@H]1CC(=O)NCCCC[C@@H](C(N)=O)NC(=O)[C@H](Cc2c[nH]c3ccccc23)NC(=O)[C@H](CCCN=C(N)N)NC(=O)[C@@H](Cc2ccc(Cl)cc2)N2Cc3ccccc3CC(NC1=O)C2=O (stereo not given in full), the EC50 [5] is reported as 900 nM, the IC50 (Melanocortin receptor 3 [6]) is reported as 29 nM and the EC50 (Melanocortin receptor 4 [7]) is reported as 3200 nM. The EC50 (Melanocortin receptor 3 [8]) was greater than 1000 nM, the IC50 (Melanocortin receptor 5 [9]) was 123 nM and the EC50 (Melanocortin receptor 5 [10]) was 180 nM. The IC50 [11] was greater than 1000 nM and the IC50 (Melanocortin receptor 4 [12]) was 2000 nM.
Work on CCCC[C@H](N)C(=O)N[C@H]1CC(=O)NCCCC[C@@H](C(N)=O)NC(=O)[C@H](Cc2c[nH]c3ccccc23)NC(=O)[C@H](CCCNC(=N)N)NC(=O)[C@@H](Cc2ccc3ccccc3c2)NC(=O)[C@H](Cc2cnc[nH]2)NC1=O yielded an Activity [1] of 100%.
